In ChEMBL document CHEMBL5058577, “EUbOPEN Chemogenomics Library 2 (Multiplex)” (2022):

System: HEK-293T
Assay: Multiplex assay against HEK293T
Format: toxicity, cell-based
Conditions: human
Procedure, shortened: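 Live cells were stained at seeding with Hoechst33342, BioTracker Green Microtubule Cytoskeleton Dye, MitoTracker Red and Annexin V Alexa Fluor 680. Following compound addition, they were imaged on a CQ1 microscope at 37°C and 5% CO2 and gated by CellPathfinder machine learning into Hoechst high-intensity objects or normal cells, with normal cells split into healthy, pyknosed or fragmented nuclei and pyknosed cells into mitotic or apoptotic. Tubulin, mitochondrial-mass and membrane-permeability phenotypes are per cents of healthy-nucleus cells.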

[1] = 12 h, 1 µM, compound concentration 1 uM, replicate 1
[2] = 12 h, 1 µM, compound concentration 1 uM, replicate 2
[3] = 12 h, 10 µM, compound concentration 10 uM, replicate 1
[4] = 12 h, 10 µM, compound concentration 10 uM, replicate 2
[5] = 24 h, 1 µM, compound concentration 1 uM, replicate 1
[6] = 24 h, 1 µM, compound concentration 1 uM, replicate 2
[7] = 24 h, 10 µM, compound concentration 10 uM, replicate 1
[8] = 24 h, 10 µM, compound concentration 10 uM, replicate 2
[9] = 48 h, 1 µM, compound concentration 1 uM, replicate 1
[10] = 48 h, 1 µM, compound concentration 1 uM, replicate 2
[11] = 48 h, 10 µM, compound concentration 10 uM, replicate 1
[12] = 48 h, 10 µM, compound concentration 10 uM, replicate 2

CCNC1(C(N)=O)CCN(c2ncnc3c2nc(-c2ccccc2Cl)n3-c2ccc(Cl)cc2)CC1 [OTENABANT]
Population Apoptotic (%) [1]: 51%
Population Fragmented Nuclei (%) [1]: 8%
Population Healthy Nuclei (%) [1]: 80%
Population Hoechst High Intensity Objects (%) [1]: 10%
Population Membrane Permeable-Phenotype (%) [1]: 0%
Population Mitochondria Different-Phenotype (%) [1]: 48%
Population Mitotic Cells (%) [1]: 48%
Population Normal (%) [1]: 89%
Population Pyknosed Nuclei (%) [1]: 10%
Population Tubulin-Different-Phenotype (%) [1]: 52%
Total Cell Count [1]: 401
Population Apoptotic (%) [2]: 58%
Population Healthy Nuclei (%) [2]: 76%
Population Hoechst High Intensity Objects (%) [2]: 6%
Population Mitochondria Different-Phenotype (%) [2]: 66%
Population Mitotic Cells (%) [2]: 41%
Population Normal (%) [2]: 93%
Population Pyknosed Nuclei (%) [2]: 15%
Population Tubulin-Different-Phenotype (%) [2]: 44%
Total Cell Count [2]: 333
Population Apoptotic (%) [3]: 46%
Population Fragmented Nuclei (%) [3]: 3%
Population Healthy Nuclei (%) [3]: 74%
Population Hoechst High Intensity Objects (%) [3]: 16%
Population Membrane Permeable-Phenotype (%) [3]: 0%
Population Mitochondria Different-Phenotype (%) [3]: 82%
Population Mitotic Cells (%) [3]: 53%
Population Normal (%) [3]: 83%
Population Pyknosed Nuclei (%) [3]: 22%
Population Tubulin-Different-Phenotype (%) [3]: 50%
Total Cell Count [3]: 381
Population Apoptotic (%) [4]: 63%
Population Fragmented Nuclei (%) [4]: 4%
Population Healthy Nuclei (%) [4]: 67%
Population Hoechst High Intensity Objects (%) [4]: 9%
Population Mitochondria Different-Phenotype (%) [4]: 96%
Population Mitotic Cells (%) [4]: 36%
Population Normal (%) [4]: 90%
Population Pyknosed Nuclei (%) [4]: 27%
Population Tubulin-Different-Phenotype (%) [4]: 43%
Total Cell Count [4]: 251
Population Apoptotic (%) [5]: 49%
Population Fragmented Nuclei (%) [5]: 8%
Population Healthy Nuclei (%) [5]: 80%
Population Hoechst High Intensity Objects (%) [5]: 5%
Population Membrane Permeable-Phenotype (%) [5]: 0%
Population Mitochondria Different-Phenotype (%) [5]: 43%
Population Mitotic Cells (%) [5]: 50%
Population Normal (%) [5]: 94%
Population Pyknosed Nuclei (%) [5]: 11%
Population Tubulin-Different-Phenotype (%) [5]: 44%
Total Cell Count [5]: 474
Population Apoptotic (%) [6]: 40%
Population Fragmented Nuclei (%) [6]: 12%
Population Healthy Nuclei (%) [6]: 75%
Population Mitochondria Different-Phenotype (%) [6]: 47%
Population Mitotic Cells (%) [6]: 59%
Population Tubulin-Different-Phenotype (%) [6]: 41%
Total Cell Count [6]: 442
Population Apoptotic (%) [7]: 40%
Population Fragmented Nuclei (%) [7]: 8%
Population Healthy Nuclei (%) [7]: 71%
Population Hoechst High Intensity Objects (%) [7]: 17%
Population Membrane Permeable-Phenotype (%) [7]: 1%
Population Mitochondria Different-Phenotype (%) [7]: 79%
Population Mitotic Cells (%) [7]: 59%
Population Normal (%) [7]: 82%
Population Pyknosed Nuclei (%) [7]: 19%
Population Tubulin-Different-Phenotype (%) [7]: 56%
Total Cell Count [7]: 452
Population Apoptotic (%) [8]: 64%
Population Fragmented Nuclei (%) [8]: 6%
Population Healthy Nuclei (%) [8]: 77%
Population Hoechst High Intensity Objects (%) [8]: 13%
Population Membrane Permeable-Phenotype (%) [8]: 0%
Population Mitochondria Different-Phenotype (%) [8]: 95%
Population Mitotic Cells (%) [8]: 35%
Population Normal (%) [8]: 86%
Population Pyknosed Nuclei (%) [8]: 15%
Population Tubulin-Different-Phenotype (%) [8]: 53%
Total Cell Count [8]: 283
Population Apoptotic (%) [9]: 34%
Population Fragmented Nuclei (%) [9]: 12%
Population Healthy Nuclei (%) [9]: 78%
Population Hoechst High Intensity Objects (%) [9]: 4%
Population Membrane Permeable-Phenotype (%) [9]: 1%
Population Mitochondria Different-Phenotype (%) [9]: 29%
Population Mitotic Cells (%) [9]: 65%
Population Normal (%) [9]: 95%
Population Pyknosed Nuclei (%) [9]: 9%
Population Tubulin-Different-Phenotype (%) [9]: 30%
Total Cell Count [9]: 766
Population Apoptotic (%) [10]: 32%
Population Fragmented Nuclei (%) [10]: 8%
Population Healthy Nuclei (%) [10]: 82%
Population Membrane Permeable-Phenotype (%) [10]: 0%
Population Mitochondria Different-Phenotype (%) [10]: 30%
Population Mitotic Cells (%) [10]: 68%
Population Pyknosed Nuclei (%) [10]: 8%
Total Cell Count [10]: 604
Population Apoptotic (%) [11]: 52%
Population Fragmented Nuclei (%) [11]: 13%
Population Healthy Nuclei (%) [11]: 71%
Population Hoechst High Intensity Objects (%) [11]: 16%
Population Membrane Permeable-Phenotype (%) [11]: 2%
Population Mitochondria Different-Phenotype (%) [11]: 78%
Population Mitotic Cells (%) [11]: 47%
Population Normal (%) [11]: 83%
Population Pyknosed Nuclei (%) [11]: 15%
Population Tubulin-Different-Phenotype (%) [11]: 66%
Total Cell Count [11]: 560
Population Apoptotic (%) [12]: 70%
Population Fragmented Nuclei (%) [12]: 10%
Population Healthy Nuclei (%) [12]: 77%
Population Hoechst High Intensity Objects (%) [12]: 14%
Population Membrane Permeable-Phenotype (%) [12]: 0%
Population Mitochondria Different-Phenotype (%) [12]: 89%
Population Mitotic Cells (%) [12]: 29%
Population Normal (%) [12]: 85%
Population Pyknosed Nuclei (%) [12]: 12%
Population Tubulin-Different-Phenotype (%) [12]: 57%
Total Cell Count [12]: 325

COc1ccc2c(c1)C(C(=O)N(Cc1ccc(N(C)C)cc1)c1ccc(C(C)C)cc1)CCC2.Cl (centres undefined)
Population Apoptotic (%) [1]: 30%
Population Fragmented Nuclei (%) [1]: 6%
Population Healthy Nuclei (%) [1]: 80%
Population Hoechst High Intensity Objects (%) [1]: 7%
Population Membrane Permeable-Phenotype (%) [1]: 0%
Population Mitochondria Different-Phenotype (%) [1]: 39%
Population Mitotic Cells (%) [1]: 70%
Population Normal (%) [1]: 92%
Population Pyknosed Nuclei (%) [1]: 13%
Population Tubulin-Different-Phenotype (%) [1]: 27%
Total Cell Count [1]: 413
Population Apoptotic (%) [2]: 43%
Population Fragmented Nuclei (%) [2]: 5%
Population Healthy Nuclei (%) [2]: 79%
Population Hoechst High Intensity Objects (%) [2]: 4%
Population Mitochondria Different-Phenotype (%) [2]: 61%
Population Mitotic Cells (%) [2]: 56%
Population Normal (%) [2]: 95%
Population Pyknosed Nuclei (%) [2]: 14%
Population Tubulin-Different-Phenotype (%) [2]: 23%
Total Cell Count [2]: 330
Population Apoptotic (%) [3]: 60%
Population Fragmented Nuclei (%) [3]: 9%
Population Healthy Nuclei (%) [3]: 78%
Population Hoechst High Intensity Objects (%) [3]: 10%
Population Membrane Permeable-Phenotype (%) [3]: 0%
Population Mitochondria Different-Phenotype (%) [3]: 60%
Population Mitotic Cells (%) [3]: 39%
Population Normal (%) [3]: 89%
Population Pyknosed Nuclei (%) [3]: 11%
Population Tubulin-Different-Phenotype (%) [3]: 64%
Total Cell Count [3]: 383
Population Apoptotic (%) [4]: 63%
Population Fragmented Nuclei (%) [4]: 4%
Population Healthy Nuclei (%) [4]: 77%
Population Hoechst High Intensity Objects (%) [4]: 6%
Population Mitochondria Different-Phenotype (%) [4]: 75%
Population Mitotic Cells (%) [4]: 36%
Population Normal (%) [4]: 93%
Population Pyknosed Nuclei (%) [4]: 17%
Population Tubulin-Different-Phenotype (%) [4]: 57%
Total Cell Count [4]: 361
Population Apoptotic (%) [5]: 31%
Population Fragmented Nuclei (%) [5]: 9%
Population Healthy Nuclei (%) [5]: 81%
Population Hoechst High Intensity Objects (%) [5]: 3%
Population Membrane Permeable-Phenotype (%) [5]: 0%
Population Mitochondria Different-Phenotype (%) [5]: 20%
Population Mitotic Cells (%) [5]: 68%
Population Normal (%) [5]: 96%
Population Pyknosed Nuclei (%) [5]: 8%
Population Tubulin-Different-Phenotype (%) [5]: 13%
Total Cell Count [5]: 567
Population Apoptotic (%) [6]: 60%
Population Fragmented Nuclei (%) [6]: 7%
Population Healthy Nuclei (%) [6]: 79%
Population Hoechst High Intensity Objects (%) [6]: 6%
Population Mitochondria Different-Phenotype (%) [6]: 33%
Population Mitotic Cells (%) [6]: 40%
Population Normal (%) [6]: 93%
Population Pyknosed Nuclei (%) [6]: 13%
Population Tubulin-Different-Phenotype (%) [6]: 11%
Total Cell Count [6]: 399
Population Apoptotic (%) [7]: 35%
Population Fragmented Nuclei (%) [7]: 9%
Population Healthy Nuclei (%) [7]: 73%
Population Hoechst High Intensity Objects (%) [7]: 10%
Population Membrane Permeable-Phenotype (%) [7]: 1%
Population Mitochondria Different-Phenotype (%) [7]: 51%
Population Mitotic Cells (%) [7]: 64%
Population Normal (%) [7]: 89%
Population Pyknosed Nuclei (%) [7]: 17%
Population Tubulin-Different-Phenotype (%) [7]: 70%
Total Cell Count [7]: 409
Population Apoptotic (%) [8]: 45%
Population Fragmented Nuclei (%) [8]: 7%
Population Healthy Nuclei (%) [8]: 76%
Population Hoechst High Intensity Objects (%) [8]: 6%
Population Membrane Permeable-Phenotype (%) [8]: 0%
Population Mitochondria Different-Phenotype (%) [8]: 60%
Population Mitotic Cells (%) [8]: 55%
Population Normal (%) [8]: 93%
Population Pyknosed Nuclei (%) [8]: 16%
Population Tubulin-Different-Phenotype (%) [8]: 60%
Total Cell Count [8]: 389
Population Apoptotic (%) [9]: 20%
Population Fragmented Nuclei (%) [9]: 12%
Population Healthy Nuclei (%) [9]: 80%
Population Hoechst High Intensity Objects (%) [9]: 1%
Population Membrane Permeable-Phenotype (%) [9]: 1%
Population Mitochondria Different-Phenotype (%) [9]: 10%
Population Mitotic Cells (%) [9]: 79%
Population Normal (%) [9]: 98%
Population Pyknosed Nuclei (%) [9]: 6%
Population Tubulin-Different-Phenotype (%) [9]: 10%
Total Cell Count [9]: 968
Population Apoptotic (%) [10]: 46%
Population Healthy Nuclei (%) [10]: 81%
Population Hoechst High Intensity Objects (%) [10]: 4%
Population Membrane Permeable-Phenotype (%) [10]: 0%
Population Mitochondria Different-Phenotype (%) [10]: 17%
Population Mitotic Cells (%) [10]: 53%
Population Normal (%) [10]: 95%
Population Tubulin-Different-Phenotype (%) [10]: 15%
Total Cell Count [10]: 631
Population Apoptotic (%) [11]: 59%
Population Fragmented Nuclei (%) [11]: 15%
Population Healthy Nuclei (%) [11]: 75%
Population Hoechst High Intensity Objects (%) [11]: 9%
Population Membrane Permeable-Phenotype (%) [11]: 6%
Population Mitochondria Different-Phenotype (%) [11]: 25%
Population Mitotic Cells (%) [11]: 40%
Population Normal (%) [11]: 90%
Population Pyknosed Nuclei (%) [11]: 9%
Population Tubulin-Different-Phenotype (%) [11]: 53%
Total Cell Count [11]: 558
Population Apoptotic (%) [12]: 36%
Population Fragmented Nuclei (%) [12]: 11%
Population Healthy Nuclei (%) [12]: 79%
Population Hoechst High Intensity Objects (%) [12]: 3%
Population Membrane Permeable-Phenotype (%) [12]: 2%
Population Mitochondria Different-Phenotype (%) [12]: 24%
Population Mitotic Cells (%) [12]: 63%
Population Normal (%) [12]: 96%
Population Pyknosed Nuclei (%) [12]: 8%
Population Tubulin-Different-Phenotype (%) [12]: 50%
Total Cell Count [12]: 482
